# Assay results as given in PMC2213596 (The Journal of Cell Biology, 2008).
# Assays:
# [1] = system: MEFs; experiment: short-term killing assay with ABT-737; assay type: cell-based, mouse
# Summary of the method: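 Constructs in pMIG (MSCV-IRES-GFP) were packaged in transiently transfected ecotropic Phoenix cells. Filtered supernatants were spin-inoculated onto FDC-P1 cells or SV40 large T-immortalized MEFs. ABT-737 was added immediately after spin inoculation. Viability was the fraction of GFP+ cells excluding 5 μg/ml PI, read by flow cytometry 30 h or at indicated times after transduction. MEF dose-response used stably infected lines given 0–10 μM ABT-737 for 24 h.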
# [2] = system: cytochrome c release from MEF mitochondria; experiment: in vitro cytochrome c release assay; assay type: cell-based, mouse; settings: 5 μM ABT-737, 30°C, 1 h
# [3] = system: Mcl-1 in primary thymocytes; experiment: Mcl-1 levels by Western blotting after ionomycin; assay type: cell-based, mouse; settings: with 50 μM qVD-OPH
# Summary of the method: (§1)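 Cells were cultured with 50 μM qVD-OPH to block caspase cleavage of Mcl-1. For 2, MCF-7 cells were given 1.5 μM thapsigargin for up to 48 h. For 1, primary bim+/+ mouse thymocytes were given 1 μg/ml ionomycin. Cells were lysed in 1% (vol/vol) Triton X-100 buffer. Western blots were probed with rat monoclonal anti-Mcl-1 (19C4-15) and anti-Bim, then reprobed for HSP70 as loading control.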
# [4] = system: primary thymocytes; experiment: ionomycin-induced killing, cell viability; assay type: cell-based, mouse; settings: 1 μg/ml ionomycin
# Summary of the method: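 Thymocytes came from bim+/+ or bim−/− mice. They were treated with 1 μg/ml ionomycin for 0–24 h. Viability was scored by flow cytometry as propidium iodide-excluding cells. Values are means ± SD of three experiments.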
# [5] = system: MCF-7 cells; experiment: thapsigargin-induced apoptosis, cell viability; assay type: cell-based; settings: 1.5 μM thapsigargin, 0–48 h
# Summary of the method: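 Wild-type MCF-7 cells and a subclone stably expressing Bim shRNA were treated with 1.5 μM thapsigargin for 0–48 h. Survival was measured by flow cytometry as propidium iodide exclusion. Values are means ± SD of three experiments.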
# [6] = system: Mcl-1 in MCF-7 cells; experiment: Mcl-1 levels by Western blotting after thapsigargin; assay type: cell-based; settings: up to 48 h, with 50 μM qVD-OPH
# Summary of the method: as §1
# [7] = system: MEFs; experiment: long-term tolerance assay; assay type: cell-based, mouse; settings: wild-type MEFs; retroviral expression linked to GFP through IRES; ∼40 d
# Summary of the method: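 SV40-immortalized MEF lines stably expressing BH3-only constructs from pMIG (GFP via IRES) were grown without selection. They were harvested every 3 or 4 d over 38 d. At each time point, flow cytometry measured the proportion of GFP+ cells that excluded propidium iodide.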
molecule,measurement,setting,value
CN(C)CC[C@H](CSc1ccccc1)Nc1ccc(S(=O)(=O)NC(=O)c2ccc(N3CCN(Cc4ccccc4-c4ccc(Cl)cc4)CC3)cc2)cc1[N+](=O)[O-] [ABT-737],time to maximal cell death,"[1]; 1 μM ABT-737, MEFs expressing BimS2A, Noxa or BimSNoxaBH3",4 to 6 h
same,killing of MEFs lacking Bim and Bid,[1]; ABT-737 with BimS2A expression,able to synergize and kill
same,killing of bax−/− and bak−/− MEFs,[1]; BimS2A/ABT-737 combination,able to kill
same,viability of MEFs expressing Mcl-1–selective BH3-only proteins,"[1]; MEFs expressing BimS2A, BimSNoxaBH3 or Noxa, 24 h, 0–10 μM ABT-737",efficiently kill cells
same,cytochrome c release,[2]; mitochondria from BimS2A-expressing cells,significant release
same,cytochrome c release,[2]; mitochondria from BimS4E-expressing cells,No cytochrome c release
C[C@H](CCC(=O)O)C[C@H](C)C[C@H](C)C(=O)/C=C(\O)[C@H](C)C[C@H](C)C/C=C/[C@@H](C)[C@@H](O)[C@@H](C)[C@@H](O)C[C@@H]1CC[C@@](C)([C@H]2CC[C@@](C)([C@@H](C)O)O2)O1 [ionomycin],Mcl-1 levels after treatment,[3],did not significantly change
same,killing of Bim-deficient thymocytes,[4]; 0–24 h,attenuates
same,death of wild-type thymocytes,"[4]; 0–24 h, three experiments",significant death
CC(C)[C@H](NC(=O)c1ccc2ccccc2n1)C(=O)N[C@@H](CC(=O)O)C(=O)COc1c(F)cccc1F [qVD-OPH],effect on killing induced by ionomycin,"[4]; 50 μM qVD-OPH, thymocytes",significantly reduced the killing
C/C=C(/C)C(=O)O[C@H]1C(C)=C2[C@H]([C@@H]1OC(=O)CCCCCCC)[C@@](C)(OC(C)=O)C[C@H](OC(=O)CCC)[C@@]1(O)[C@H]2OC(=O)[C@@]1(C)O [thapsigargin],cell death of MCF-7 cells expressing Bim shRNA,[5],relatively insensitive
same,cell death of wild-type MCF-7 cells,[5]; three experiments,Significant cell death
same,Mcl-1 levels over levels in untreated cells,[6],up to twofold
"BimS2A: full-length BimS containing the L62A/F69A mutations, retrovirally expressed (protein, left off: HA, end not stated, kept) MAKQPSDVSSECDREGRQLQPAERPPQLRPGAPTSLQTEPQASMRQAEPADMRPEIWIAQEARRIGDEANAYYARRVFLNNYQAAEDHPRMVILRLLRYIVRLVWRMH",viable cells that remained GFP+ve,[7],progressive loss
"Noxa: BH3-only protein preferentially binding Mcl-1, retrovirally expressed (protein, UniProt Q9JM54 1-103, looked up) Phorbol-12-myristate-13-acetat …: MPGRKARRNAPVNPTRAELPPEFAAQLRKIGDKVYCTWSAPDITVVLAQMPGKSQKSRMRSPSPTRVPADLKDECAQLRRIGDKVNLRQKLLNLISKLFNLVT",viable cells that remained GFP+ve,[7],progressive loss
"Bad: BH3-only protein targeting Bcl-xL, Bcl-w and Bcl-2, retrovirally expressed (protein, UniProt Q61337 1-204, looked up) Bcl2-associated agonist of …: MGTPKQPSLAPAHALGLRKSDPGIRSLGSDAGGRRWRPAAQSMFQIPEFEPSEQEDASATDRGLGPSLTEDQPGPYLAPGLLGSNIHQQGRAATNSHHGGAGAMETRSRHSSYPAGTEEDEGMEEELSPFRGRSRSAPPNLWAAQRYGRELRRMSDEFEGSFKGLPRPKSAGTATQMRQSAGWTRIIQSWWDRNLGKGGSTPSQ",viable cells that remained GFP+ve,[7],> 80%
